PMC7616001 (Journal of medicinal chemistry, 2022)
Read-outs that look alike come from different tables or passages of the source.

Assays:
A2780 [1] = settings: cited from earlier work
HeLa [2] = test: MTT assay, 72 h continuous exposure, HeLa cells; assay type: cell-based, human; settings: read-out: IC50 HeLa; 72 h continuous exposure, MTT assay
How it was run: (§1)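 Ovarian lines grown in RPMI with 10% FBS and 1% penicillin/streptomycin; A2780Cis kept on 2 μM cisplatin 3 days each week. HeLa grown in DMEM with the same supplements. 3 × 10^3 cells/well, overnight, then serial dilutions of DMSO stocks (final DMSO ≤0.1%); cisplatin stock in PBS. 72 h continuous exposure, MTT 0.5 mg/mL 3 h, formazan in DMSO, A570 normalised to untreated. IC50 from curves; ≥3 independent experiments.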

Cyclic voltammetry = assay type: physicochemical; settings: acetonitrile, 0.1 M NEt4BF4
HeLa [3] = settings: read-out: IC50 HeLa; 72 h continuous exposure, MTT assay; cited from earlier work
[4] = cited from earlier work
ROS level in HeLa cells = test: H2DCF-DA intracellular ROS assay; assay type: cell-based, human; settings: 10 μM, 1-8 h
How it was run: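 HeLa plated at 10 × 10^3 per well, grown overnight, then exposed to 10 μM test compound for 1, 2, 4 or 8 h. Washed with PBS and loaded with 10 μM H2DCF‑DA for 30 min. Washed again, phenol red‑free DMEM added, fluorescence read immediately. Three biological replicates.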

A2780cis [5] = settings: A2780Cis versus wild-type A2780; cited from earlier work
[6] = system: PARP, p53, cleaved caspase 3 in HeLa cells; test: Western blot of apoptosis-related marker proteins; assay type: cell-based, human; settings: 24 h, cisplatin 10 μM, 1 at 1/4 × IC50 to IC50
How it was run: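 ~2 million HeLa per 60 mm dish, grown to 80–90% confluency, treated 24 h at 10, 20 or 40 μM. Lysed in RIPA buffer with protease inhibitors. Membranes blocked with 2% skim milk in 0.1% Tween 20 for 30 min. Primary antibody 1:1000 overnight at 4 °C; HRP secondary antibody.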

A2780cis [7] = test: MTT assay, 72 h continuous exposure, cisplatin-resistant A2780Cis cells; assay type: cell-based, human; settings: read-out: IC50 A2780cis; 72 h continuous exposure, MTT assay
How it was run: as §1

[8] = system: MEF-Bax/Bak^+/+ and MEF-Bax/Bak^−/− cell lines; test: Cytotoxicity in MEF-Bax/Bak+/+ versus MEF-Bax/Bak−/− cells; assay type: cell-based, murine
HeLa cells [9] = test: Annexin-V/PI dual staining flow cytometry; assay type: cell-based, human; settings: 10 μM (0.7 × IC50/24h)
A2780 [10] = test: MTT assay, 72 h continuous exposure, A2780 cells; assay type: cell-based, human; settings: read-out: IC50 A2780; 72 h continuous exposure, MTT assay
How it was run: as §1

HeLa cells [11] = test: Intracellular distribution between nucleus and cytoplasm, ICP-MS; assay type: cell-based, human; settings: 10 μM, 24 h exposure
How it was run: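 5 × 10^6 HeLa per 100 mm plate, grown overnight. Exposed 24 h to 10 μM test compound, with 10 μM cisplatin as comparator. PBS‑washed, trypsinised, counted. Nuclear and cytoplasmic fractions isolated with a commercial kit. Protein measured by BCA assay, metal by ICP‑MS. Three experiments of ≥3 replicates.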

HeLa [12] = test: 72 h crystal violet; assay type: cell-based, human; settings: HeLa and A2780, 72 h
How it was run: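 Seeding and dosing as for MTT: 3 × 10^3 cells/well, overnight, final DMSO ≤0.1%, 72 h exposure. Wells washed with PBS and fixed in 4% paraformaldehyde for 15 min. Crystal violet stained, dried, dissolved in 96% ethanol and A570 read. IC50 derived from dose–response curves.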

[13] = read-out: IC50 in A2780 cells, reported antitumor activities

[Ru(η^6-arene)Cl(curcuminato)]
IC50 (A2780 [1]; [13]): 23.4 µM

O=C1[O][Pt]2([NH][C@@H]3CCCC[C@H]3[NH]2)[O]C1=O [oxaliplatin, reference compound]
IC50 (HeLa [2]): 2.1 ± 0.3 µM

O=C(CC(=O)C(F)(F)F)[c-]1cccc1.[Fe+2].c1cc[cH-]c1 [Compound L1, 4,4,4-trifluoro-1-ferrocenylbutane-1,3-dione]
oxidation potential (vs Fc^+/0) (Cyclic voltammetry): 287 mV | IC50 (A2780 [1]; read-out: IC50 A2780, 72 h, MTT assay): 11.4 ± 2 µM | IC50 (HeLa [3]): 23 µM | pKa [4]: 6.5 | intracellular ROS level (H2DCF-DA) (ROS level in HeLa cells): unable to elevate the level of intracellular ROS

N.N.[Cl][Pt][Cl] [cisplatin, reference compound]
resistance factor, RF (A2780cis [5]): 9.7 | apoptosis markers (PARP cleavage, p53, cleaved caspase 3) [6]: cleavage of PARP and sharp upregulation of P53 and cleaved caspase 3 | IC50 (A2780cis [7]): 6.7 ± 0.1 µM | IC50 in MEF-Bax/Bak^−/− compared to MEF-Bax/Bak^+/+ cells [8]: 2.5 fold | AV^+/PI^− cells (early apoptosis) (HeLa cells [9]): 13.4% | IC50 (A2780 [10]): 0.8 ± 0.1 µM | metal content in nuclear fraction relative to cytoplasmic fraction (HeLa cells [11]): equally distributed between the cytoplasm and nucleus | IC50 from CV assay compared to IC50 from MTT assay (HeLa [12]): comparable | IC50 (HeLa [2]): 3 ± 0.1 µM

[Ru(η^6-arene)(PTA)-(4,4,4-trifluoro-1-(4-chlorophenyl)-1,3-butanedionato)]
IC50 (A2780 [1]; [13]): 34.8 µM
